Test results: ChEMBL document CHEMBL1124865, “Synthesis and biological evaluation of a series of parenteral 3'-quaternary ammonium cephalosporins” (J Med Chem, 1990)
Converted amounts (≈) assume the structure as drawn.

Legend:
Format in all cases: functional
Escherichia coli [1] = assay: Antibacterial activity against Escherichia coli TEM; conditions: Escherichia coli; read-out: MIC
Klebsiella pneumoniae [2] = assay: In vitro relative hydrolysis rate against Klebsiella IV
In short: (§1)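 Spectrophotometric hydrolysis at 265 nm, substrate exposed to partially purified cell-free β-lactamase preparations; rate expressed as percentage of the cephaloridine rate.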

Enterobacter cloacae [3] = assay: In vitro relative hydrolysis rate against Enterobacter Ia; in short: as §1
Pseudomonas aeruginosa [4] = assay: In vitro relative hydrolysis rate against Pseudomonas Id; in short: as §1
Staphylococcus aureus [5] = assay: In vivo efficacy against Staphylococcus aureus infections in mice
Staphylococcus aureus [6] = assay: Antibacterial activity against penicillin G resistance Staphylococcus aureus
Streptococcus pyogenes = assay: Antibacterial activity against Streptococcus pyogenes; conditions: Streptococcus pyogenes; read-out: MIC
Klebsiella pneumoniae [7] = assay: Antibacterial activity against Klebsiella pneumoniae X26
Escherichia coli [8] = assay: In vivo efficacy against Escherichia coli infected mice treated at 1 hr and 5 hr post infection; conditions: Escherichia coli; read-out: ED50
Pseudomonas aeruginosa [9] = assay: Antibacterial activity against Pseudomonas aeruginosa PS18
Klebsiella pneumoniae [10] = assay: microbe, parasite or virus in culture
Serratia marcescens = assay: Antibacterial activity against Serratia marcescens SE3
Pseudomonas aeruginosa [11] = assay: Antibacterial activity against Pseudomonas aeruginosa X528
Staphylococcus aureus [12] = assay: In vitro relative hydrolysis rate against Staphylococcus aureus; in short: as §1
Pseudomonas aeruginosa [13] = assay: In vivo efficacy against Pseudomonas aeruginosa infections in mice; conditions: Pseudomonas aeruginosa; read-out: MIC
Streptococcus pneumoniae = assay: Antibacterial activity against Streptococcus pneumoniae; conditions: Streptococcus pneumoniae; read-out: MIC
Staphylococcus aureus [14] = assay: In vivo efficacy against Staphylococcus aureus infected mice treated at 1 hr and 5 hr post infection
Enterobacter cloacae [15] = assay: Antibacterial activity against Enterobacter cloacae EB5; conditions: Enterobacter cloacae; read-out: MIC
Escherichia coli [16] = assay: Antibacterial activity against Escherichia coli EC14
Pseudomonas aeruginosa [17] = assay: In vivo efficacy against Pseudomonas aeruginosa infected mice treated at 1 hr and 5 hr post infection; conditions: Pseudomonas aeruginosa; read-out: ED50
Enterococcus faecium = assay: Antibacterial activity against Enterococcus faecium; conditions: Enterococcus faecium; read-out: MIC
Staphylococcus aureus [18] = assay: Antibacterial activity against penicillin G susceptible Staphylococcus aureus
Escherichia coli [19] = assay: In vitro relative hydrolysis rate against Escherichia coli IIIa; in short: as §1
Enterobacter cloacae [20] = assay: Antibacterial activity against Enterobacter cloacae 265A
Escherichia coli [21] = assay: In vivo efficacy against Escherichia coli infections in mice; conditions: Escherichia coli; read-out: MIC
Cavia porcellus = species on record: Cavia porcellus; assay: In vitro relative anticholinergic potential in isolated guinea pig trachea
In short: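 Guinea pig trachea in Krebs' solution at 37.5 °C, 95% O2/5% CO2, pH 7.4, 2 g resting tension. Cumulative carbachol log dose-response curve (3-fold steps) run before and 30 min after adding antagonist at 1 mM. […] Tukey test on log2 dose ratios.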

[22] = Staphylococcus aureus, read-out: MIC
[23] = Klebsiella pneumoniae, read-out: MIC
[24] = Pseudomonas aeruginosa, read-out: MIC
[25] = Serratia marcescens, read-out: MIC
[26] = Staphylococcus aureus, read-out: ED50
[27] = Escherichia coli, read-out: MIC
[28] = Enterobacter cloacae, read-out: MIC

## CO/N=C(\C(=O)N[C@@H]1C(=O)N2C(C(=O)[O-])=C(C[n+]3cccc4ccccc43)CS[C@H]12)c1csc(N)n1
Escherichia coli [1]
  MIC: 0.015 µg/mL (≈ 0.0286 µM)
Klebsiella pneumoniae [2]
  Hydrolysis rate: 0.8
Enterobacter cloacae [3]
  Hydrolysis rate: 0.1
Pseudomonas aeruginosa [4]
  Hydrolysis rate: 0.1
Staphylococcus aureus [5]; [22]
  MIC: 0.5 µg/mL (≈ 0.953 µM)
Staphylococcus aureus [6]; [22]
  MIC: 1 µg/mL (≈ 1.91 µM)
Streptococcus pyogenes
  MIC: 0.015 µg/mL (≈ 0.0286 µM)
Klebsiella pneumoniae [7]; [23]
  MIC: 0.015 µg/mL (≈ 0.0286 µM)
Escherichia coli [8]
  ED50: 0.04 mg/kg
Pseudomonas aeruginosa [9]; [24]
  MIC: 4 µg/mL (≈ 7.63 µM)
Klebsiella pneumoniae [10]; [23]
  MIC: 2 µg/mL (≈ 3.81 µM)
Serratia marcescens; [25]
  MIC: 0.125 µg/mL (≈ 0.238 µM)
Pseudomonas aeruginosa [11]; [24]
  MIC: 2 µg/mL (≈ 3.81 µM)
Staphylococcus aureus [12]
  Hydrolysis rate: 8.4
Pseudomonas aeruginosa [13]
  MIC: 8 µg/mL (≈ 15.3 µM)
Streptococcus pneumoniae
  MIC: 0.015 µg/mL (≈ 0.0286 µM)
Staphylococcus aureus [14]; [26]
  ED50: 0.4 mg/kg
Enterobacter cloacae [15]
  MIC: 0.125 µg/mL (≈ 0.238 µM)
Escherichia coli [16]; [27]
  MIC: 0.03 µg/mL (≈ 0.0572 µM)
Pseudomonas aeruginosa [17]
  ED50: 9.5 mg/kg
Enterococcus faecium
  MIC: 128 µg/mL (≈ 244 µM)
Staphylococcus aureus [18]; [22]
  MIC: 0.5 µg/mL (≈ 0.953 µM)
Escherichia coli [19]
  Hydrolysis rate: 0.2
Enterobacter cloacae [20]; [28]
  MIC: 4 µg/mL (≈ 7.63 µM)
Escherichia coli [21]
  MIC: 0.03 µg/mL (≈ 0.0572 µM)

## CO/N=C(\C(=O)N[C@@H]1C(=O)N2C(C(=O)[O-])=C(C[n+]3ccc4ccccc4c3)CS[C@H]12)c1csc(N)n1
Escherichia coli [1]
  MIC: 0.03 µg/mL (≈ 0.0572 µM)
Klebsiella pneumoniae [2]
  Hydrolysis rate: 2.8
Enterobacter cloacae [3]
  Hydrolysis rate: 0.3
Pseudomonas aeruginosa [4]
  Hydrolysis rate: 0.1
Staphylococcus aureus [5]; [22]
  MIC: 1 µg/mL (≈ 1.91 µM)
Staphylococcus aureus [6]; [22]
  MIC: 1 µg/mL (≈ 1.91 µM)
Streptococcus pyogenes
  MIC: < 0.008 µg/mL
Klebsiella pneumoniae [7]; [23]
  MIC: 0.015 µg/mL (≈ 0.0286 µM)
Escherichia coli [8]
  ED50: 0.04 mg/kg
Pseudomonas aeruginosa [9]; [24]
  MIC: 4 µg/mL (≈ 7.63 µM)
Klebsiella pneumoniae [10]; [23]
  MIC: 2 µg/mL (≈ 3.81 µM)
Serratia marcescens; [25]
  MIC: 0.06 µg/mL (≈ 0.114 µM)
Pseudomonas aeruginosa [11]; [24]
  MIC: 2 µg/mL (≈ 3.81 µM)
Staphylococcus aureus [12]
  Hydrolysis rate: 9.3
Pseudomonas aeruginosa [13]
  MIC: 8 µg/mL (≈ 15.3 µM)
Streptococcus pneumoniae
  MIC: 0.015 µg/mL (≈ 0.0286 µM)
Staphylococcus aureus [14]; [26]
  ED50: 0.4 mg/kg
Enterobacter cloacae [15]
  MIC: 0.06 µg/mL (≈ 0.114 µM)
Escherichia coli [16]; [27]
  MIC: 0.015 µg/mL (≈ 0.0286 µM)
Pseudomonas aeruginosa [17]
  ED50: 9 mg/kg
Enterococcus faecium
  MIC: 128 µg/mL (≈ 244 µM)
Staphylococcus aureus [18]; [22]
  MIC: 1 µg/mL (≈ 1.91 µM)
Escherichia coli [19]
  Hydrolysis rate: 0.2
Enterobacter cloacae [20]; [28]
  MIC: 8 µg/mL (≈ 15.3 µM)
Escherichia coli [21]
  MIC: 0.015 µg/mL (≈ 0.0286 µM)

## CO/N=C(\C(=O)N[C@@H]1C(=O)N2C(C(=O)[O-])=C(C[n+]3ccc(CC(=O)NO)cc3)CS[C@H]12)c1csc(N)n1 (stereo in doubt; 11)
Klebsiella pneumoniae [2]
  Hydrolysis rate: 10.4
Enterobacter cloacae [3]
  Hydrolysis rate: 0.4
Pseudomonas aeruginosa [4]
  Hydrolysis rate: 0.1
Staphylococcus aureus [12]
  Hydrolysis rate: 3.4
Staphylococcus aureus [14]
  ED50: 4 mg/kg
Escherichia coli [19]
  Hydrolysis rate: 0.5

## CO/N=C(\C(=O)N[C@@H]1C(=O)N2C(C(=O)[O-])=C(C[n+]3ccc(C(N)=S)cc3)CS[C@H]12)c1csc(N)n1
Escherichia coli [1]
  MIC: 0.03 µg/mL (≈ 0.0562 µM)
Staphylococcus aureus [5]; [22]
  MIC: 1 µg/mL (≈ 1.87 µM)
Staphylococcus aureus [6]; [22]
  MIC: 2 µg/mL (≈ 3.75 µM)
Streptococcus pyogenes
  MIC: < 0.008 µg/mL
Klebsiella pneumoniae [7]; [23]
  MIC: 0.03 µg/mL (≈ 0.0562 µM)
Escherichia coli [8]
  ED50: < 0.16 mg/kg
Pseudomonas aeruginosa [9]; [24]
  MIC: 2 µg/mL (≈ 3.75 µM)
Klebsiella pneumoniae [10]; [23]
  MIC: 8 µg/mL (≈ 15 µM)
Serratia marcescens; [25]
  MIC: 0.06 µg/mL (≈ 0.112 µM)
Pseudomonas aeruginosa [11]; [24]
  MIC: 1 µg/mL (≈ 1.87 µM)
Pseudomonas aeruginosa [13]
  MIC: 8 µg/mL (≈ 15 µM)
Streptococcus pneumoniae
  MIC: 0.015 µg/mL (≈ 0.0281 µM)
Staphylococcus aureus [14]; [26]
  ED50: 1.4 mg/kg
Enterobacter cloacae [15]
  MIC: 0.125 µg/mL (≈ 0.234 µM)
Escherichia coli [16]; [27]
  MIC: 0.03 µg/mL (≈ 0.0562 µM)
Pseudomonas aeruginosa [17]
  ED50: 7.2 mg/kg
Enterococcus faecium
  MIC: > 128 µg/mL
Staphylococcus aureus [18]; [22]
  MIC: 1 µg/mL (≈ 1.87 µM)
Enterobacter cloacae [20]; [28]
  MIC: 8 µg/mL (≈ 15 µM)
Escherichia coli [21]
  MIC: 0.03 µg/mL (≈ 0.0562 µM)

## CO/N=C(\C(=O)N[C@@H]1C(=O)N2C(C(=O)[O-])=C(C[n+]3cccc(CC(=O)O)c3)CS[C@H]12)c1csc(N)n1 (stereo in doubt; 14)
Escherichia coli [1]
  MIC: 0.06 µg/mL (≈ 0.113 µM)
Staphylococcus aureus [5]
  MIC: 1 µg/mL (≈ 1.88 µM)
Staphylococcus aureus [6]
  MIC: 2 µg/mL (≈ 3.76 µM)
Streptococcus pyogenes
  MIC: 0.015 µg/mL (≈ 0.0282 µM)
Klebsiella pneumoniae [7]
  MIC: 0.03 µg/mL (≈ 0.0563 µM)
Escherichia coli [8]
  ED50: 0.09 mg/kg
Pseudomonas aeruginosa [9]
  MIC: 8 µg/mL (≈ 15 µM)
Klebsiella pneumoniae [10]
  MIC: 16 µg/mL (≈ 30 µM)
Serratia marcescens
  MIC: 0.125 µg/mL (≈ 0.235 µM)
Pseudomonas aeruginosa [11]
  MIC: 2 µg/mL (≈ 3.76 µM)
Pseudomonas aeruginosa [13]
  MIC: 8 µg/mL (≈ 15 µM)
Streptococcus pneumoniae
  MIC: 0.015 µg/mL (≈ 0.0282 µM)
Staphylococcus aureus [14]
  ED50: 1.4 mg/kg
Enterobacter cloacae [15]
  MIC: 0.25 µg/mL (≈ 0.469 µM)
Escherichia coli [16]
  MIC: 0.06 µg/mL (≈ 0.113 µM)
Pseudomonas aeruginosa [17]
  ED50: 20 mg/kg
Enterococcus faecium
  MIC: > 128 µg/mL
Staphylococcus aureus [18]
  MIC: 1 µg/mL (≈ 1.88 µM)
Enterobacter cloacae [20]
  MIC: 16 µg/mL (≈ 30 µM)
Escherichia coli [21]
  MIC: 0.06 µg/mL (≈ 0.113 µM)

## CO/N=C(\C(=O)N[C@@H]1C(=O)N2C(C(=O)[O-])=C(C[n+]3ccc4c(O)cccc4c3)CS[C@H]12)c1csc(N)n1
Escherichia coli [1]
  MIC: 0.03 µg/mL (≈ 0.0555 µM)
Staphylococcus aureus [5]; [22]
  MIC: 1 µg/mL (≈ 1.85 µM)
Staphylococcus aureus [6]; [22]
  MIC: 2 µg/mL (≈ 3.7 µM)
Streptococcus pyogenes
  MIC: < 0.008 µg/mL
Klebsiella pneumoniae [7]; [23]
  MIC: < 0.008 µg/mL
Escherichia coli [8]
  ED50: < 0.03 mg/kg
Pseudomonas aeruginosa [9]; [24]
  MIC: 8 µg/mL (≈ 14.8 µM)
Klebsiella pneumoniae [10]; [23]
  MIC: 8 µg/mL (≈ 14.8 µM)
Serratia marcescens; [25]
  MIC: 0.25 µg/mL (≈ 0.462 µM)
Pseudomonas aeruginosa [11]; [24]
  MIC: 8 µg/mL (≈ 14.8 µM)
Pseudomonas aeruginosa [13]
  MIC: 8 µg/mL (≈ 14.8 µM)
Streptococcus pneumoniae
  MIC: 0.05 µg/mL (≈ 0.0925 µM)
Staphylococcus aureus [14]; [26]
  ED50: 2 mg/kg
Enterobacter cloacae [15]
  MIC: 0.125 µg/mL (≈ 0.231 µM)
Escherichia coli [16]; [27]
  MIC: 0.015 µg/mL (≈ 0.0277 µM)
Pseudomonas aeruginosa [17]
  ED50: > 50 mg/kg
Enterococcus faecium
  MIC: 128 µg/mL (≈ 237 µM)
Staphylococcus aureus [18]; [22]
  MIC: 1 µg/mL (≈ 1.85 µM)
Enterobacter cloacae [20]; [28]
  MIC: 16 µg/mL (≈ 29.6 µM)
Escherichia coli [21]
  MIC: 0.015 µg/mL (≈ 0.0277 µM)

## CO/N=C(\C(=O)N[C@@H]1C(=O)N2C(C(=O)[O-])=C(C[n+]3ccc4c(c3)ncn4C)CS[C@H]12)c1csc(N)n1
Escherichia coli [1]
  MIC: 0.015 µg/mL (≈ 0.0284 µM)
Cavia porcellus
  RAP: 1
Staphylococcus aureus [6]; [22]
  MIC: 16 µg/mL (≈ 30.3 µM)
Streptococcus pyogenes
  MIC: 0.015 µg/mL (≈ 0.0284 µM)
Klebsiella pneumoniae [7]; [23]
  MIC: 0.015 µg/mL (≈ 0.0284 µM)
Pseudomonas aeruginosa [9]; [24]
  MIC: 4 µg/mL (≈ 7.57 µM)
Klebsiella pneumoniae [10]; [23]
  MIC: 8 µg/mL (≈ 15.1 µM)
Pseudomonas aeruginosa [11]; [24]
  MIC: 1 µg/mL (≈ 1.89 µM)
Streptococcus pneumoniae
  MIC: 0.008 µg/mL (≈ 0.0151 µM)
Escherichia coli [16]; [27]
  MIC: 0.015 µg/mL (≈ 0.0284 µM)
Enterococcus faecium
  MIC: 128 µg/mL (≈ 242 µM)
Staphylococcus aureus [18]; [22]
  MIC: 2 µg/mL (≈ 3.78 µM)
Enterobacter cloacae [20]; [28]
  MIC: 8 µg/mL (≈ 15.1 µM)
